In ChEMBL document CHEMBL1140908, “New insights into the design of inhibitors of human S-adenosylmethionine decarboxylase: studies of adenine C8 substitution in structural analogues of S-adenosylmethionine” (J Med Chem, 2009):

target: T1, S-adenosylmethionine decarboxylase proenzyme (Homo sapiens) (UniProt P17707); experiment: Inhibition of human C-terminal His-tagged AdoMetDC assessed as release of 14CO2 from S-adenosyl-L-[carboxy-14C]methionine at 100 uM
T1 sequence (whole entry): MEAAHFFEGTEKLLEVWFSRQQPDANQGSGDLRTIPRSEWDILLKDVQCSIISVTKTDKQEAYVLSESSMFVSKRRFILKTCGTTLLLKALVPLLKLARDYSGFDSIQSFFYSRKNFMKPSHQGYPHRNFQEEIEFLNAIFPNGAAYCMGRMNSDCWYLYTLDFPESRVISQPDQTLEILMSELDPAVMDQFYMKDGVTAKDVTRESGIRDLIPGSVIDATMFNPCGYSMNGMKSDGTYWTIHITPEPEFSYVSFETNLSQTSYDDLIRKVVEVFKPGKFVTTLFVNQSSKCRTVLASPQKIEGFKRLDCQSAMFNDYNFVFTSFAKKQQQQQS

inhibition [%] | Compound
< 5 | Cc1nc2c(N)ncnc2n1[C@@H]1O[C@H](CN(C)CC(N)=O)[C@@H](O)[C@H]1O
< 5 | CN(CCNC(=N)N)C[C@H]1O[C@@H](n2cnc3c(N)ncnc32)[C@H](O)[C@@H]1O
< 5 | CN(CCN)C[C@H]1O[C@@H](n2cnc3c(N)ncnc32)[C@H](O)[C@@H]1O
< 5 | CNCCNC[C@H]1O[C@@H](n2cnc3c(N)ncnc32)[C@H](O)[C@@H]1O

The next lines start with the compound.

Compound | inhibition [%]
CN(CCCCON)C[C@H]1O[C@@H](n2c(-c3ccccc3)nc3c(N)ncnc32)[C@H](O)[C@@H]1O | < 5
CN(CCON)C[C@H]1O[C@@H](n2c(-c3ccccc3)nc3c(N)ncnc32)[C@H](O)[C@@H]1O | < 5
CNCCCNC[C@H]1O[C@@H](n2c(NC)nc3c(N)ncnc32)[C@H](O)[C@@H]1O | < 5
CN(CCCN)C[C@H]1O[C@@H](n2c(-c3ccccc3)nc3c(N)ncnc32)[C@H](O)[C@@H]1O | < 5
CNCCCNC[C@H]1O[C@@H](n2c(-c3ccccc3)nc3c(N)ncnc32)[C@H](O)[C@@H]1O | < 5
CNCCNC[C@H]1O[C@@H](n2c(C)nc3c(N)ncnc32)[C@H](O)[C@@H]1O | < 5

target: T2, S-adenosylmethionine decarboxylase proenzyme (Homo sapiens, UniProt P17707); experiment: Inhibition of human C-terminal His-tagged AdoMetDC assessed as release of 14CO2 from S-adenosyl-L-[carboxy-14C]methionine
T2 sequence (P17707 whole entry): T1 sequence (whole entry)
How it was run: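 Enzyme: human AdoMetDC from a pQE30 plasmid with the (H)6 tag at the C-terminus in place of the terminal -QQQQQS. Expressed in E. coli JM109 with IPTG induction overnight at 15 °C, then purified on Talon resin and Sephadex G-75 in putrescine-containing buffer. Assay used 1 nM enzyme, no inhibitor plus at least five inhibitor concentrations. IC50 came from curve fits of concentration versus % inhibition.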

Compound | IC50 [nM]
CNc1nc2c(N)ncnc2n1[C@@H]1O[C@H](CN(C)CCCCON)[C@@H](O)[C@H]1O | 49
Cc1nc2c(N)ncnc2n1[C@@H]1O[C@H](C[S+](C)C)[C@@H](O)[C@H]1O | 3000
